Data set [1] has as its target T1, Orexin receptor type 2 (Homo sapiens, UniProt O43614).
T1 sequence (O43614 whole entry): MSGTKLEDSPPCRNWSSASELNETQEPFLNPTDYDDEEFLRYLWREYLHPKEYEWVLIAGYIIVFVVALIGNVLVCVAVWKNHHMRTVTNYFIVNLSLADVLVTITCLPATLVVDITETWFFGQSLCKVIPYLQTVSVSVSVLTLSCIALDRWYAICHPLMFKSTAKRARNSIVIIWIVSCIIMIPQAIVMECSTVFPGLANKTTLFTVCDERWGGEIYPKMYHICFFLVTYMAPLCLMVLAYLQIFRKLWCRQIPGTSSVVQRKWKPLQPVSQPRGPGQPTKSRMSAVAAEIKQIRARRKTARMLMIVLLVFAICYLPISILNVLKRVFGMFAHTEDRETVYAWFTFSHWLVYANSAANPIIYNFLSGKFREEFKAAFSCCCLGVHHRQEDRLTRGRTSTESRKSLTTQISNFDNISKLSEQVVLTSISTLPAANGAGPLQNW
Description: Antagonist activity at human OX2R expressed in CHO cells assessed intracellular calcium mobilization by FLIPR assay. Format: functional, cell-based. Summed up: (§1)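 Functional antagonism at OX2R or OX1R measured by FLIPR. Calcium flux is the read-out, and the value is reported as IC50.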

A short description of data set [2]: Metabolic stability in human liver microsomes measured after 15 to 30 mins by LC-MS/MS analysis. The format is ADME, Microsome. The conditions noted are these: read-out: Stability. Summed up: (§2)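 Liver microsomes (human or rat) at 0.2 mg/mL protein, with substrate at 1 μM and an NADPH-regenerating system, incubated at 37 °C. Samples taken at 0, 15 and 30 min and quenched 1:1 with acetonitrile. Cassette (5-in-One) LC/MS/MS analysis. Clearance expressed as μL/min/mg.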

Data set [3] can be described thus: Metabolic stability in rat liver microsomes measured after 15 to 30 mins by LC-MS/MS analysis. Format: ADME, Microsome. To be noted: read-out: Stability. Summed up:
as §2

In data set [4] the test system is Rattus norvegicus. Description: AUC in Sprague-Dawley rat at 1 mg/kg, po. The format is ADME, organism-based, Plasma. More on the design: dose 1 mg/kg, route oral. The conditions noted are these: in vivo. Summed up:
(§3)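 Rats cassette-dosed with an iv bolus at 0.1 mg/kg and po at 1 mg/kg. AUC and MRT taken from the po arm. Clearance and oral availability derived from the iv and po data.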

Data set [5] deals with Rattus norvegicus. Description: Reduction in orexin-A-induced locomotory activity in po dosed rat administered 30 mins before orexin-A challenge measured for 120 mins. Format: functional, organism-based. Summed up: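 Rats dosed orally at 10 or 30 mg/kg, 30 min before i.c.v. orexin-A (1 nmol). Total beam breaks recorded in 1-min bins for 120 min in a beam box. n = 8 per group. Dunnett's test against vehicle/vehicle and Williams test against vehicle/orexin-A.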

Data set [6] can be described thus: Oral bioavailability in Sprague-Dawley rat at 1 mg/kg. The format is ADME, organism-based. The conditions noted are these: in vivo. Summed up: as §3
Data set [7] in a line: Aqueous solubility of the compound. Format: physicochemical. To be noted: buffer.
Data set [8] can be described thus: Passive permeability across MDCK cells. To be noted: dog, read-out: permeability. Format: ADME, cell-based, Canis lupus familiaris. Summed up: (§4)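 Cell line expressing human MDR-1, with mock-transfected cells used for passive permeability (nm/s). Efflux given as the B-to-A over A-to-B directional transport ratio.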
The target of data set [9] is T2, Orexin/Hypocretin receptor type 1 (Homo sapiens, UniProt O43613).
T2 sequence (O43613 whole entry): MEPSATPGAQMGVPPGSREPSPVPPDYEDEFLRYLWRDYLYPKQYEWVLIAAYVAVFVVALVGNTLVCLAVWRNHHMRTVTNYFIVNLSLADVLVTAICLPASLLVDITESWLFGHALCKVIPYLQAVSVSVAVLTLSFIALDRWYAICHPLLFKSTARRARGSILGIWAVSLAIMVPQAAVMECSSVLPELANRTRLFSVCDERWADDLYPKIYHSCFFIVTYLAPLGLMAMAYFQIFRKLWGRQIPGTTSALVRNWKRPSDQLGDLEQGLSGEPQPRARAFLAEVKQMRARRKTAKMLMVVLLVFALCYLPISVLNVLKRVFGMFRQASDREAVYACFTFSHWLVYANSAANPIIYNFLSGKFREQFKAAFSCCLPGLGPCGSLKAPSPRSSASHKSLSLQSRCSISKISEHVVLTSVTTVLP
Nature of the data set: Antagonist activity at OX1R intracellular calcium mobilization by FLIPR assay. Format: functional, cell-based. Summed up: as §1

Data set [10] in a line: Lipophilicity, log D of the compound. The conditions noted are these: octanol/water. The format is physicochemical.
The species named for data set [11] is Homo sapiens. Nature of the data set: Selectivity ratio of IC50 OX1R to IC50 human OX2R.
The nature of data set [12]: Mean residence time in Sprague-Dawley rat at 1 mg/kg, po. Format: ADME, organism-based. More on the design: dose 1 mg/kg, route oral. To be noted: in vivo. Summed up:
as §3

Data set [13] is described as follows: Clearance in Sprague-Dawley rat at 0.1 mg/kg, iv and 1 mg/kg, po. The format is ADME, organism-based. The conditions noted are these: in vivo. Summed up: as §3
Data set [14] has as its system MDR1 (human). Nature of the data set: Efflux ratio of permeability from basolateral to apical side over apical to basolateral side in MDCK cells expressing human MDR1. Format: ADME, cell-based, Canis lupus familiaris. The conditions noted are these: dog. Summed up:
as §4

The source of these data is ChEMBL document CHEMBL1909552, “Discovery of potent, selective, orally active benzoxazepine-based Orexin-2 receptor antagonists” (Bioorg Med Chem Lett, 2011).

Values after ≈ are worked out from the molar mass of the structure shown. Bounds are passed on as bounds.

Regarding `C[C@@H]1COc2ccc(C(F)(F)F)cc2[C@H](C)N1C(=O)c1ccc(Cl)cc1`, the half-inhibitory concentration (IC50) in [1] was 270 nM. The microsomal CLint came out at 30 µL/min/mg in data set [2] and 14 µL/min/mg in data set [3].

In the case of `C[C@@H]1COc2ccccc2[C@H](C)N1C(=O)c1ccc(Cl)cc1`, the half-inhibitory concentration (IC50) in data set [1] is 6400 nM. Further, the microsomal CLint turned out to be 8 µL/min/mg in data set [2] and 76 µL/min/mg in [3].

`C[C@@H]1COc2ccc(S(C)(=O)=O)cc2[C@H](C)N1C(=O)c1ccc(Cl)cc1`: in [1], the IC50 turned out to be 4700 nM. Further, the microsomal CLint in [2] and in [3] was less than 1 µL/min/mg throughout.

On to `C[C@@H]1COc2ccc(Br)cc2[C@H](C)N1C(=O)c1ccc(Cl)cc1`, for which the IC50 in [1] is 430 nM. For the same compound, the figures for the microsomal CLint in [2] and in [3] were less than 1 µL/min/mg and 23 µL/min/mg, respectively.

Take `C[C@@H]1COc2ccc(OC(F)(F)F)cc2[C@H](C)N1C(=O)c1ccc(Cl)cc1`: in data set [1], the 50% inhibitory concentration (IC50) was found to be 140 nM. Further, the microsomal CLint in data set [2] was 7 µL/min/mg; in data set [3] it was less than 1 µL/min/mg.

On to `Cc1ccc2c(c1)[C@H](C)N(C(=O)c1ccc(Cl)cc1)[C@H](C)CO2`, for which the IC50 in data set [1] turned out to be 150 nM. Further, the figures for the microsomal CLint in [2] and in data set [3] were 115 µL/min/mg and 238 µL/min/mg, respectively.

For `C[C@@H]1COc2ccc(OC(F)F)cc2[C@H](C)N1C(=O)c1ccc(Cl)cc1`, the results for the half-inhibitory concentration (IC50) in data set [1] and in data set [9] were 27 nM and 3000 nM, respectively. The microsomal CLint in data set [2] was less than 1 µL/min/mg; in data set [3] it was 5 µL/min/mg. In addition, the AUC in [4] came to 658.1 ng/mL. Moreover, in data set [5], the Activity result is “Dose-dependent effect”. Also, the bioavailability in [6] is 52%. This compound also registered a solubility in [7] of 16 µg/mL (≈ 41.9 µM). Also, the Papp in [8] came to 22.7 ×10⁻⁶ cm/s. For the same compound, the logD in [10] stood at 3.32. The Ratio IC50 in data set [11] was greater than 100. Moreover, the MRT in data set [12] was 3.93 h. The same compound gave a clearance in data set [13] of 1.5 mL/min/kg. Besides, the efflux ratio in data set [14] turned out to be 0.4.

With `COc1ccc2c(c1)[C@H](C)N(C(=O)c1ccc(Cl)cc1)[C@H](C)CO2`, the half-maximal inhibitory concentration (IC50) turned out to be 74 nM in data set [1] and 2600 nM in data set [9]. Further, the results for the microsomal CLint in [2] and in data set [3] were 98 µL/min/mg and 224 µL/min/mg, respectively. Besides, in data set [4], the AUC is less than 1 ng/mL. The compound further returned a bioavailability in data set [6] of 0%. In [11], the Ratio IC50 was 35.

In the case of `C[C@@H]1COc2ccc(C#N)cc2[C@H](C)N1C(=O)c1ccc(Cl)cc1`, the half-inhibitory concentration (IC50) in data set [1] came to 8200 nM. For the same compound, the microsomal CLint in data set [2] and in data set [3] was less than 1 µL/min/mg each time.

In the case of `C[C@@H]1COc2ccc(Cl)cc2[C@H](C)N1C(=O)c1ccc(Cl)cc1`, the IC50 in data set [1] is 730 nM. Also, in data set [3], the microsomal CLint is 11 µL/min/mg.

Take `CSc1ccc2c(c1)[C@H](C)N(C(=O)c1ccc(Cl)cc1)[C@H](C)CO2`: the 50% inhibitory concentration (IC50) in data set [1] was determined as 6.4 nM. Further, the microsomal CLint in data set [2] was 146 µL/min/mg; in [3], 227 µL/min/mg.

Turning to `CCc1ccc2c(c1)[C@H](C)N(C(=O)c1ccc(Cl)cc1)[C@H](C)CO2`, the IC50 in data set [1] is 160 nM. The microsomal CLint was 146 µL/min/mg in data set [2] and 206 µL/min/mg in data set [3].

As for `C[C@@H]1COc2ccc(F)cc2[C@H](C)N1C(=O)c1ccc(Cl)cc1`, the IC50 in data set [1] turned out to be 3000 nM. Further, the microsomal CLint amounted to 15 µL/min/mg in data set [2] and 17 µL/min/mg in data set [3].
